{
  "source": "PubChem BioAssay AID720574",
  "about": "(Broad Institute, 2013)",
  "note": "Where “and” joins values, the source holds several entries; their conditions need not be identical. Equal values may be shown once. Screen size: about 96,000 compounds; about 140 (0.15%) were called active. Shown is part of a subset that was picked to be rich in actives. A number with no mark means an inactive call.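 How the source made its calls: active means mean replicate inhibition above about 25%, with at least 55% of replicates also reaching it (limit read from the data, passing the limit was not always enough); inconclusive means only one of those two conditions met; inactive means neither condition met.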",
  "data": [
    {"target": "Lysine-specific demethylase 4C (Homo sapiens) (UniProt Q9H3R0)", "sequence (Q9H3R0 2-372 limits assumed)": "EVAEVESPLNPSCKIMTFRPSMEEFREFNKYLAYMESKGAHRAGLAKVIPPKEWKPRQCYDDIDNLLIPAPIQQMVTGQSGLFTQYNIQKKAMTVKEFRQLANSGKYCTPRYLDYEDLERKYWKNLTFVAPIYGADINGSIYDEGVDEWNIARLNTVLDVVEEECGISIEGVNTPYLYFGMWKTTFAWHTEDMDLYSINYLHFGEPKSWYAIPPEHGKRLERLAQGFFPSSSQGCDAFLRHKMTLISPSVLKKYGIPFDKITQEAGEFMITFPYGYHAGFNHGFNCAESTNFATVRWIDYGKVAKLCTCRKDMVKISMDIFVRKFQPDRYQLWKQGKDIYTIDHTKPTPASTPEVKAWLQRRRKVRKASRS", "test": "inhibitors of GASC-1 (KDM4C) histone demethylase, primary screen, biochemical, single concentration HTS (AID 720574)", "settings": "GST-KDM4C 2-372, H3K9me3 peptide, LANCE TR-FRET; at 12.5 µM; stronger effect = higher value", "in_short": "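material = GST-tagged GASC-1 (JMJD2C) catalytic fragment, aa 2-372 | amount = enzyme final amount 10 nM | medium = HEPES buffer, pH 7.5, plus ascorbate | also added = H3K9me3 peptide substrate, Fe(II), 2-oxoglutarate | dosing = single dose | times = 30 min demethylation and 1 h detection at room temperature | detection = LANCE TR-FRET | read-out basis = Fall in 671/618 emission ratio as inhibition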", "values": [
      {"compound": "CO[C@@H]1CN(C)C(=O)c2cc(NC(=O)C3CC3)ccc2OC[C@H](C)N(Cc2ccc(F)cc2)C[C@@H]1C", "inhibition": "-0.0715%"},
      {"compound": "CO[C@H]1CN(C)C(=O)c2ccc(NC(C)=O)cc2OC[C@H](C)N(C(=O)Cc2ccccn2)C[C@@H]1C", "inhibition": "0.463%"},
      {"compound": "O=C(Cc1cccnc1)N1CC(=O)N2[C@@H](CO)[C@@H](c3ccc(C#CC4CCCCC4)cc3)[C@@H]2C1", "inhibition": "-0.852%"},
      {"compound": "CCC(=O)Nc1ccc2c(c1)C(=O)N(C)[C@H]1CC[C@H](CC(=O)NCCOC)O[C@@H]1CO2", "inhibition": "1.02%"},
      {"compound": "COCC(=O)Nc1ccc2c(c1)[C@H]1C[C@@H](CC(=O)NCc3ccccc3F)O[C@H](CO)[C@H]1O2", "inhibition": "1.67%"},
      {"compound": "CN1CCN(C(=O)C[C@H]2CC[C@@H]3[C@H](COC[C@@H](O)CN3CC3CCCC3)O2)CC1", "inhibition": "6.35%"},
      {"compound": "CN1C[C@@H]2[C@H](c3ccccc31)[C@@H](CO)N2C(=O)Nc1ccccc1", "inhibition": "-1.64%"},
      {"compound": "COCC(=O)N1[C@H](CO)[C@H](c2ccccc2)C12CN(C(=O)NC1CCCCC1)C2", "inhibition": "0.705%"},
      {"compound": "O=C(Cc1ccncc1)N1CC[C@@H]2[C@@H](CO)Nc3ccc(C4=CCCCC4)cc3[C@@H]21", "inhibition": "0.328%"},
      {"compound": "O=C(NCC[C@@H]1CC[C@H](NC(=O)Nc2cc(F)ccc2F)[C@@H](CO)O1)Nc1ccc(Cl)cc1", "inhibition": "0.858%"},
      {"compound": "CN1C(=O)c2cc(NC(=O)C3CCCC3)ccc2OC[C@@H]2O[C@@H](CC(=O)NCCc3ccncc3)CC[C@@H]21", "inhibition": "1.45%"},
      {"compound": "C[C@@H]1CN([C@@H](C)CO)S(=O)(=O)c2ccc(-c3ccccc3F)cc2O[C@H]1CN(C)Cc1cncnc1", "inhibition": "5.07%"},
      {"compound": "CC(=O)N1CC2(C1)[C@@H](c1ccccc1)[C@@H](CO)N2C(=O)c1cnccn1", "inhibition": "0.148%"},
      {"compound": "COc1ccc(S(=O)(=O)N[C@@H]2CC[C@@H](CC(=O)N3CCC(Cc4ccccc4)CC3)O[C@@H]2CO)cc1", "inhibition": "-0.232%"},
      {"compound": "CS(=O)(=O)N1CC2(C1)[C@H](c1ccccc1)[C@@H](CO)N2C(=O)c1ccccc1", "inhibition": "-0.995%"},
      {"compound": "CN(C)CC(=O)N1CC2(C1)[C@H](c1ccccc1)[C@@H](CO)N2C(=O)C1CCCCC1", "inhibition": "-0.237%"},
      {"compound": "CCC(=O)N(C)C[C@H]1Oc2ncc(-c3ccccc3OC)cc2C(=O)N([C@H](C)CO)C[C@H]1C", "inhibition": "17.4%"},
      {"compound": "O=C(NCC[C@H]1CC[C@H](NS(=O)(=O)c2ccccc2)[C@H](CO)O1)c1cc(Cl)cc(Cl)c1", "inhibition": "-1.8%"},
      {"compound": "C[C@H]1CN([C@@H](C)CO)C(=O)c2cc(C#Cc3ccccc3F)cnc2O[C@H]1CN(C)C", "inhibition": "28.4% (active)"},
      {"compound": "COC(=O)C[C@H]1CC[C@H]2[C@@H](COc3ccc(NC(=O)Nc4cccc(F)c4)cc3C(=O)N2C)O1", "inhibition": "-1.5%"},
      {"compound": "NCC[C@H]1CC[C@H](NC(=O)C2CC2)[C@@H](CO)O1", "inhibition": "0.258%"},
      {"compound": "O=C(CC(F)(F)F)N1C[C@H]2[C@@H](c3ccccc31)[C@H](CO)N2C(=O)Cc1ccccc1", "inhibition": "-2.83%"},
      {"compound": "CN(C)CC(=O)N[C@@H]1CC[C@@H](CCn2cc(C3CC3)nn2)O[C@H]1CO", "inhibition": "-0.3%"},
      {"compound": "Cc1ccc(S(=O)(=O)N[C@H]2CC[C@@H](CC(=O)N3CCc4ccccc4C3)O[C@H]2CO)cc1", "inhibition": "0.126%"},
      {"compound": "O=C(C[C@@H]1CC[C@@H]2[C@H](COC[C@H](O)CN2Cc2cccc(-c3ccncc3)c2)O1)N1CCOCC1", "inhibition": "-0.984%"},
      {"compound": "Cc1ccccc1S(=O)(=O)N1[C@@H]2CNC[C@H]1C2c1ccc(-c2cccnc2)cc1", "note": "(stereo not given in full)", "inhibition": "-0.633% and -0.155%"},
      {"compound": "COc1ccc2c3c(n(C)c2c1)[C@H](CO)N(C(=O)NC(C)C)CC31CN(CC2CCCCC2)C1", "inhibition": "-0.934%"},
      {"compound": "C[C@H](CO)N1C[C@H](C)[C@@H](CN(C)S(=O)(=O)c2ccccc2)Oc2ncc(C#Cc3ccccc3F)cc2C1=O", "inhibition": "-3.49%"},
      {"compound": "Cc1noc(C)c1NC(=O)N(C)C[C@@H]1OCCCC[C@H](C)Oc2ccc(NC(=O)c3ccccc3)cc2C(=O)N([C@@H](C)CO)C[C@@H]1C", "inhibition": "1.18%"},
      {"compound": "CC(=O)N1[C@H](CO)[C@@H](c2ccccc2)[C@@H]1CN(CC(C)C)C(=O)c1ccccn1", "inhibition": "4.04%"},
      {"compound": "COc1ccc2c3c(n(C)c2c1)[C@H](CO)N(Cc1ccc(F)cc1)CC31CN(CC2CCOCC2)C1", "inhibition": "-0.66%"},
      {"compound": "COc1ccc(CNC(=O)C[C@H]2CC[C@@H]3[C@H](COc4ccc(NC(=O)C5CC5)cc4C(=O)N3C)O2)cc1", "inhibition": "0.0505%"},
      {"compound": "O=C(C1CCCC1)N1CC(=O)N2[C@@H](CO)[C@H](c3ccc(C#CC4CCCC4)cc3)[C@@H]2C1", "inhibition": "0.0785%"},
      {"compound": "CN1[C@@H]2CN(C(=O)C3CCCCC3)c3ccccc3[C@@H]2[C@@H]1CO", "inhibition": "4.33%"},
      {"compound": "CCCN(C)C[C@H]1Oc2ncc(-c3cccnc3)cc2C(=O)N([C@@H](C)CO)C[C@@H]1C", "inhibition": "-0.329%"},
      {"compound": "O=C(c1ccncc1)N1CC[C@@H]2[C@H]1c1cc(Br)ccc1N[C@@H]2CO", "inhibition": "1.89%"},
      {"compound": "O=C(CC1CC1)N1[C@@H]2CN(S(=O)(=O)c3ccccc3F)c3ccccc3[C@@H]2[C@@H]1CO", "inhibition": "2%"},
      {"compound": "O=C(Nc1ccccc1)N1CC(=O)N2[C@@H](CO)[C@H](c3ccc(C#CC4CCCC4)cc3)[C@@H]2C1", "inhibition": "0.422%"},
      {"compound": "CCC(=O)Nc1ccc2c(c1)C(=O)N(C)C[C@@H](OC)[C@H](C)CN(Cc1cccnc1)[C@@H](C)CO2", "inhibition": "-0.624%"},
      {"compound": "CN(C)C(=O)C[C@@H]1C[C@@H]2c3cc(NC(=O)NC4CCCCC4)ccc3O[C@@H]2[C@H](CO)O1", "inhibition": "-1.19%"},
      {"compound": "CN(C)CC(=O)N1[C@@H](CO)[C@H](c2ccccc2)C12CN(C(=O)c1cccc(F)c1)C2", "inhibition": "-0.471%"},
      {"compound": "N[C@@H]1CC[C@H](CCn2cc(C3CC3)nn2)O[C@@H]1CO", "inhibition": "57.3% (active)"},
      {"compound": "C[C@H]1CCCCO[C@@H](CN(C)C(=O)Nc2cccc3ccccc23)[C@@H](C)CN([C@@H](C)CO)C(=O)c2cc(NS(=O)(=O)c3cn(C)cn3)ccc2O1", "inhibition": "-7.92%"},
      {"compound": "C[C@H](CO)N1C[C@H](C)[C@H](CN(C)Cc2ccncc2)Oc2ncc(C#CCC3CCCCC3)cc2C1=O", "inhibition": "2.4%"},
      {"compound": "CO[C@H]1CN(C)C(=O)c2ccc(NC(=O)C3CC3)cc2OC[C@H](C)N(CCc2ccccc2)C[C@@H]1C", "inhibition": "0.468%"},
      {"compound": "CCCN1C[C@H](C)[C@@H](OC)CN(C)C(=O)c2ccc(NC(=O)CC)cc2OC[C@@H]1C", "inhibition": "2.58%"},
      {"compound": "O=C(Cc1ccccn1)N1CC(=O)N2[C@H](C1)[C@@H](c1ccc(-c3ccccc3)cc1)[C@@H]2CO", "inhibition": "1.11%"},
      {"compound": "COCC(=O)N1CC2(C1)CN(C(=O)COC)[C@@H](CO)c1c2c2ccc(OC)cc2n1C", "inhibition": "2.79%"},
      {"compound": "O=C(C[C@@H]1CC[C@H]2[C@@H](COC[C@@H](O)CN2S(=O)(=O)c2cccc(F)c2)O1)NCCCN1CCOCC1", "inhibition": "-0.281%"},
      {"compound": "COCc1cn(CC[C@@H]2CC[C@@H](NC(=O)Cc3cccnc3)[C@@H](CO)O2)nn1", "inhibition": "1.27%"},
      {"compound": "COCC#Cc1ccc([C@H]2[C@H](CO)N3C(=O)CN(C(=O)Nc4ccccc4F)C[C@@H]23)cc1", "inhibition": "0.262%"},
      {"compound": "CCCN1C[C@@H](C)[C@@H](OC)CN(C)C(=O)c2cc(NC(=O)c3ccccc3)ccc2OC[C@H]1C", "inhibition": "-1.49%"},
      {"compound": "CO[C@H]1CN(C)C(=O)c2ccc(NS(=O)(=O)c3ccccc3)cc2OC[C@@H](C)N(Cc2nccs2)C[C@@H]1C", "inhibition": "0.175%"},
      {"compound": "CN1C(=O)c2cc(NC(=O)C3CCC3)ccc2OC[C@@H]2O[C@@H](CC(=O)NCc3ccccc3F)CC[C@@H]21", "inhibition": "-1.68%"},
      {"compound": "CC(C)NC(=O)N(C)C[C@@H]1OCCCC[C@@H](C)Oc2ccc(NC(=O)NC3CCCCC3)cc2C(=O)N([C@@H](C)CO)C[C@@H]1C", "inhibition": "0.134%"},
      {"compound": "O=C(C[C@@H]1C=C[C@@H](NC(=O)c2cccnc2)[C@H](CO)O1)NCc1ccncn1", "inhibition": "1.05%"},
      {"compound": "CN(C)C(=O)[C@@H]1[C@@H](CO)[C@@H]2Cn3c(ccc(C4=CCCC4)c3=O)[C@H]1N2Cc1ccccn1", "inhibition": "1.36%"},
      {"compound": "O=C(NCc1ccc(F)cc1)[C@@H]1[C@@H](CO)[C@@H]2Cn3c(cccc3=O)[C@@H]2N1C(=O)c1cccnc1", "inhibition": "-0.929%"},
      {"compound": "CN1C[C@H]2[C@@H](c3ccccc31)[C@@H](CO)N2C(=O)Nc1ccccc1", "inhibition": "-2.7%"},
      {"compound": "CC(C)(C)[S@@](=O)N1Cc2cc(C(=O)N3CCOCC3)nc(-c3cccc(-c4ccc(C#N)cc4)c3)c2[C@H]1CCO", "inhibition": "1.6%"},
      {"compound": "CCC(=O)N1[C@H](C(=O)OC)[C@@H](CO)[C@@H]2Cn3c(ccc(-c4cccc(F)c4)c3=O)[C@@H]21", "inhibition": "1.8%"},
      {"compound": "CC(C)NC(=O)N[C@H]1CC[C@@H](CCNC(=O)C2CCC2)O[C@@H]1CO", "inhibition": "-2.41%"},
      {"compound": "O=C(Cc1ccncc1)N[C@@H]1CC[C@H](CCn2cc(-c3ccccc3F)nn2)O[C@H]1CO", "inhibition": "-1.33%"},
      {"compound": "COc1ccc(S(=O)(=O)N(C)C[C@H]2Oc3c(NC(=O)CCCCCC(=O)Nc4ccccc4N)cccc3C(=O)N([C@H](C)CO)C[C@H]2C)cc1", "inhibition": "0.35%"},
      {"compound": "CO[C@@H]1CN(C)C(=O)c2cc(NC(=O)Nc3cc(F)ccc3F)ccc2OC[C@H](C)N(C(=O)c2ccccn2)C[C@@H]1C", "inhibition": "-1.15%"}
    ]}
  ]
}
